Reference: ChEMBL document CHEMBL3352033, “Jatrophanes from Euphorbia squamosa as potent inhibitors of Candida albicans multidrug transporters” (J Nat Prod, 2014)
Calls of active or inactive are those of the source. The calls are words filed in the database; no cut-off is given here.

Experiments:
Candida albicans [1] = test: Inhibition of Candida albicans CaCdr1p-mediated drug efflux overexpressed in Saccharomyces cerevisiae assessed as nile red accumulation after 30 mins by flow cytometry
How it was run: (§1)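 Host is S. cerevisiae AD1-8u− deleted for its own multidrug transporters, carrying the C. albicans transporter ORF integrated at the PDR5 locus (AD-CDR1 or AD-MDR1). Cells are grown in YEPD at 30 °C from OD600 0.1 to 0.25, then resuspended as a 5% suspension in YEPD diluted 1:2 with water. NR is 7 μM final with inhibitor at 70 μM, 30 min at 30 °C. Read-out is flow cytometry of 10 000 cells. Three independent experiments.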

Candida albicans [2] = test: Inhibition of Candida albicans CaMdr1p-mediated drug efflux overexpressed in Saccharomyces cerevisiae assessed as nile red accumulation after 30 mins by flow cytometry; how it was run: as §1
Saccharomyces cerevisiae [3] = test: Toxicity against Saccharomyces cerevisiae AD1-8u(-); assay type: organism-based
How it was run: (§2)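 Yeast cells (10^4) seeded with inhibitor 0.15−80 μM or none, grown 48 h at 30 °C in YEPD; optical density measured. Growth without inhibitor set as 100%, and the concentration giving 50% growth taken as IC50. Means ± SD of three independent experiments, duplicate samples.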

Saccharomyces cerevisiae [4] = test: Toxicity against Saccharomyces cerevisiae AD1-8u(-) overexpressing CaCdr1p; assay type: organism-based; how it was run: as §2
Saccharomyces cerevisiae [5] = test: Toxicity against Saccharomyces cerevisiae AD1-8u(-) overexpressing CaMdr1p; assay type: organism-based; how it was run: as §2
Saccharomyces cerevisiae [6] = test: Resistance index, ratio of IC50 for Saccharomyces cerevisiae AD1-8u(-) overexpressing CaCdr1p to IC50 for Saccharomyces cerevisiae AD1-8u(-); assay type: functional
How it was run: (§3)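 RI computed as the IC50 for the AD-CDR1 or AD-MDR1 strain divided by that for control strain AD1-8u−. Each IC50 comes from optical density after 48 h growth at 30 °C of 10^4 cells with inhibitor at 0.15−80 μM, 50% growth versus untreated. Means ± SD of three independent experiments.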

Saccharomyces cerevisiae [7] = test: Resistance index, ratio of IC50 for Saccharomyces cerevisiae AD1-8u(-) overexpressing CaMdr1p to IC50 for Saccharomyces cerevisiae AD1-8u(-); assay type: functional; how it was run: as §3
Saccharomyces cerevisiae [8] = test: Growth inhibition of Saccharomyces cerevisiae AD1-8u(-) assessed as FIC of fluconazole by checkerboard method; assay type: functional
How it was run: (§4)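 Checkerboard per CLSI: yeast cells (10^4) in 96-well format with fluconazole 0.15−800 μM crossed with inhibitor 0.15−80 μM, grown 48 h at 30 °C in YEPD; growth read by optical density. FIC for FLC = IC50 of FLC in combination/IC50 alone; FIC for inhibitor likewise; FICI from both. Means ± SD of three independent experiments.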

Saccharomyces cerevisiae [9] = test: Growth inhibition of Saccharomyces cerevisiae AD1-8u(-) overexpressing CaCdr1p assessed as FIC of fluconazole by checkerboard method; assay type: functional; how it was run: as §4
Saccharomyces cerevisiae [10] = test: Growth inhibition of Saccharomyces cerevisiae AD1-8u(-) overexpressing CaMdr1p assessed as FIC of fluconazole by checkerboard method; assay type: functional; how it was run: as §4
Saccharomyces cerevisiae [11] = test: Growth inhibition of Saccharomyces cerevisiae AD1-8u(-) assessed as FIC of compound by checkerboard method; assay type: functional; how it was run: as §4
Saccharomyces cerevisiae [12] = test: Growth inhibition of Saccharomyces cerevisiae AD1-8u(-) overexpressing CaCdr1p assessed as FIC of compound by checkerboard method; assay type: functional; how it was run: as §4
Saccharomyces cerevisiae [13] = test: Growth inhibition of Saccharomyces cerevisiae AD1-8u(-) overexpressing CaMdr1p assessed as FIC of compound by checkerboard method; assay type: functional; how it was run: as §4
Saccharomyces cerevisiae [14] = test: Growth inhibition of Saccharomyces cerevisiae AD1-8u(-) assessed as FIC index by checkerboard method; assay type: functional; how it was run: as §4
Saccharomyces cerevisiae [15] = test: Growth inhibition of Saccharomyces cerevisiae AD1-8u(-) overexpressing CaCdr1p assessed as FIC index by checkerboard method; assay type: functional; how it was run: as §4
Saccharomyces cerevisiae [16] = test: Growth inhibition of Saccharomyces cerevisiae AD1-8u(-) overexpressing CaMdr1p assessed as FIC index by checkerboard method; assay type: functional; how it was run: as §4

## CC(=O)O[C@@H]1[C@@H](OC(C)=O)C(C)(C)/C=C/[C@H](C)C(=O)[C@@]2(OC(C)=O)C[C@@H](C)[C@H](OC(=O)c3ccccc3)/C2=C/[C@](C)(O)[C@@H]1OC(C)=O
Candida albicans [1]
  inhibition: 88%
Candida albicans [2]
  inhibition: Active
Saccharomyces cerevisiae [3]
  IC50: 2.3 µM
Saccharomyces cerevisiae [4]
  IC50: 26.7 µM
Saccharomyces cerevisiae [5]
  IC50: 28.3 µM
Saccharomyces cerevisiae [6]
  Ratio IC50: 11.6
Saccharomyces cerevisiae [7]
  Ratio IC50: 12.3
Saccharomyces cerevisiae [8]
  FIC50: 1.2
Saccharomyces cerevisiae [9]
  FIC50: 0.02
Saccharomyces cerevisiae [10]
  FIC50: 0.5
Saccharomyces cerevisiae [11]
  FIC50: 0.07
Saccharomyces cerevisiae [12]
  FIC50: 0.01
Saccharomyces cerevisiae [13]
  FIC50: 0.02
Saccharomyces cerevisiae [14]
  fractional inhibitory concentration index (FICI): 1.27
Saccharomyces cerevisiae [15]
  fractional inhibitory concentration index (FICI): 0.03
Saccharomyces cerevisiae [16]
  fractional inhibitory concentration index (FICI): 0.52

## CC(=O)O[C@@H]1[C@@H](OC(C)=O)C(C)(C)/C=C/[C@H](C)[C@@H](OC(C)=O)[C@@]2(OC(C)=O)C[C@@H](C)[C@H](OC(=O)c3ccccc3)/C2=C\[C@](C)(O)[C@@H]1O
Candida albicans [1]
  inhibition: inactive

## C=C1CCC(=O)C(C)(C)/C=C/[C@H](C)C(=O)[C@@]2(OC(C)=O)C[C@H](C)[C@H](OC(=O)c3ccccc3)[C@@H]2[C@H]1OC(C)=O
Candida albicans [1]
  inhibition: Active
Candida albicans [2]
  inhibition: Active

## C=C1[C@H](OC(C)=O)[C@@H](OC(C)=O)[C@@H](OC(C)=O)C(C)(C)/C=C/[C@H](C)C(=O)[C@@]2(OC(C)=O)C[C@H](C)[C@H](OC(C)=O)[C@@H]2[C@H]1OC(=O)c1ccccc1
Candida albicans [1]
  inhibition: inactive

## CC(=O)O[C@@H]1[C@H](C)/C=C/C(C)(C)C(=O)C[C@@H](OC(=O)c2ccccc2)/C(C)=C/[C@H]2[C@@H](OC(=O)c3ccccc3)[C@H](C)C[C@]12OC(C)=O
Candida albicans [1]
  inhibition: inactive

## C=C1[C@H](OC(=O)c2ccccc2)[C@H]2[C@@H](OC(C)=O)[C@@H](C)C[C@]2(OC(C)=O)C(=O)[C@@H](C)/C=C/C(C)(C)C(=O)[C@H](OC(C)=O)[C@H]1OC(C)=O
Candida albicans [1]
  inhibition: inactive

## C=C1CC(OC(C)=O)C(=O)C(C)(C)/C=C/[C@H](C)[C@@H](OC(C)=O)[C@@]2(OC(C)=O)C[C@@H](C)[C@H](OC(=O)c3ccccc3)[C@@H]2[C@H]1OC(C)=O (some centres not stated)
Candida albicans [1]
  inhibition: Active
Saccharomyces cerevisiae [3]
  IC50: 2.3 µM
Saccharomyces cerevisiae [4]
  IC50: 31.7 µM
Saccharomyces cerevisiae [5]
  IC50: 25 µM
Saccharomyces cerevisiae [6]
  Ratio IC50: 13.8
Saccharomyces cerevisiae [7]
  Ratio IC50: 10.9
Saccharomyces cerevisiae [8]
  FIC50: 1.2
Saccharomyces cerevisiae [9]
  FIC50: 0.04
Saccharomyces cerevisiae [10]
  FIC50: 1
Saccharomyces cerevisiae [11]
  FIC50: 0.07
Saccharomyces cerevisiae [12]
  FIC50: 0.02
Saccharomyces cerevisiae [13]
  FIC50: 0.02
Saccharomyces cerevisiae [14]
  fractional inhibitory concentration index (FICI): 1.27
Saccharomyces cerevisiae [15]
  fractional inhibitory concentration index (FICI): 0.06
Saccharomyces cerevisiae [16]
  fractional inhibitory concentration index (FICI): 1.02

## CC(=O)O[C@@H]1[C@@H](O)[C@@H](OC(C)=O)/C(C)=C/[C@H]2[C@@H](OC(=O)c3ccccc3)[C@H](C)C[C@]2(OC(C)=O)[C@H](OC(C)=O)[C@@H](C)/C=C/C1(C)C
Candida albicans [1]
  inhibition: Active
Saccharomyces cerevisiae [3]
  IC50: 2.3 µM
Saccharomyces cerevisiae [4]
  IC50: 3.7 µM
Saccharomyces cerevisiae [5]
  IC50: 3.5 µM
Saccharomyces cerevisiae [6]
  Ratio IC50: 1.6
Saccharomyces cerevisiae [7]
  Ratio IC50: 1.5
Saccharomyces cerevisiae [8]
  FIC50: 1.2
Saccharomyces cerevisiae [9]
  FIC50: 0.08
Saccharomyces cerevisiae [10]
  FIC50: 1
Saccharomyces cerevisiae [11]
  FIC50: 0.07
Saccharomyces cerevisiae [12]
  FIC50: 0.34
Saccharomyces cerevisiae [13]
  FIC50: 0.36
Saccharomyces cerevisiae [14]
  fractional inhibitory concentration index (FICI): 1.27
Saccharomyces cerevisiae [15]
  fractional inhibitory concentration index (FICI): 0.42
Saccharomyces cerevisiae [16]
  fractional inhibitory concentration index (FICI): 1.36
